Results from different studies.
Protocols differ between the studies behind these lines.
EGFR del747-750/T751S: Epidermal growth factor receptor (EGFR, Homo sapiens, UniProt P00533, del747-750/T751S)
EGFR L858R: Epidermal growth factor receptor (EGFR, Homo sapiens, UniProt P00533, L858R)
EGFR del746-750: Epidermal growth factor receptor (EGFR, Homo sapiens, UniProt P00533, del746-750)
EGFR L858R/T790M: Epidermal growth factor receptor (EGFR, Homo sapiens, UniProt P00533, L858R/T790M)
EGFR del752-759: Epidermal growth factor receptor (EGFR, Homo sapiens, UniProt P00533, del752-759)
EGFR: Epidermal growth factor receptor (EGFR, Homo sapiens, UniProt P00533)
EGFR T790M: Epidermal growth factor receptor (EGFR, Homo sapiens, UniProt P00533, T790M)

| Structure (SMILES) | target | test | conditions | quantity | result |
| --- | --- | --- | --- | --- | --- |
| Cc1c(C(=O)O)cc(-c2ccc(C3CCNCC3)cc2)c2ccc(-c3ccc(C(F)(F)F)cc3)cc12 | EGFR del747-750/T751S | cell-free assay, competition with immobilised ligand | 1 µM | remaining binding | 100% |
| Cc1ccc(NC(=O)c2ccc(C)c(C(F)(F)F)c2)cc1C#Cc1nn(C2CCC(O)CC2)c2ncnc(N)c12 (stereo not drawn) | EGFR L858R | cell-free assay | 10 µM | remaining signal | 21% |
| CC(C)(O)c1cncc(-c2nc3ccc(F)cc3n2C2CC2)c1 | EGFR del746-750 | cell-free assay, competition with immobilised ligand | 1 µM | remaining binding | 100% |
| Nc1ncnc2occ(-c3ccc(NC(=O)Nc4cc(C(F)(F)F)ccc4F)cc3)c12 | EGFR del747-750/T751S | cell-free assay | 20 µM | remaining signal | 27% |
| CC/C(=N\NC(=O)NCc1cccc(O)c1)c1ccc(O)c(C)c1O | EGFR L858R/T790M | enzyme activity, inhibitor | 0.1 µM | inhibition | 0.1% |
| COc1cc(N(C)CCN(C)C)c(NC(=O)/C=C/C(C)C)cc1Nc1nc(Nc2cnn(C)c2)c2sccc2n1 | EGFR L858R/T790M | enzyme activity, inhibitor, ELISA | 0.1 µM | inhibition | 34.6% |
| CCC(=O)N[C@@H]1CC[C@H](C(=O)N(C)c2ccc(-c3nc4ccccc4o3)cc2)C1 | EGFR del752-759 | cell-free assay, competition with immobilised ligand | 1 µM | remaining binding | 88% |
| Cc1cc(NC(=O)c2cccc3cc(-c4cccc5[nH]nc(N)c45)ccc23)ccc1F | EGFR L858R | enzyme activity, inhibitor | 0.1 µM | activity vs control | 112% |
| CCC(=O)Nc1cc(Nc2nc(N3CCc4sccc4C3)c3cccnc3n2)c(OC)cc1N(C)C | EGFR L858R/T790M | enzyme activity, inhibitor, ELISA | 0.1 µM | inhibition | 6% |
| Cc1sc(C(=O)NC2COC2)cc1-n1cc(NC(=O)Nc2c(F)cccc2Cl)cn1 | EGFR | enzyme activity, inhibitor | 10 µM | remaining activity | 98.5% |
| Cc1cnn2ncc(-c3ccnc(N(C)C)n3)c2c1 | EGFR T790M | binding | 1 µM | remaining binding | 100% |
| CC(C)CC(=O)N1CCc2nc(-c3ccc(Br)cc3)nc(N(C)Cc3ccccc3)c2C1 | EGFR del752-759 | cell-free assay, competition with immobilised ligand | 0.1 µM | remaining binding | 100% |
| F[C@@H]1CCN(c2nccc(-c3cnn4ncccc34)n2)C1 | EGFR del746-750 | binding | 1 µM | remaining binding | 66% |
| CCOC(=O)c1cc2cc(-c3cc(C(=O)NCc4ccc(C(=O)O)cc4)nn3C)ccc2[nH]1 | EGFR del746-750 | cell-free assay, competition with immobilised ligand | 0.1 µM | remaining binding | 100% |
| C[C@H]1CCN(c2nccc(-c3cnn4ncccc34)n2)C1 | EGFR T790M | binding | 1 µM | remaining binding | 76% |
| Cc1ccc(Nc2nccc(N(C)c3ccc4c(C)n(C)nc4c3)n2)cc1S(N)(=O)=O | EGFR | cell-free assay | 0.5 µM | remaining signal | 91% |
| Cc1cnc(NC2CCOCC2)nc1-n1cnc(C(=O)NC(CN)c2cc(F)cc(Cl)c2)c1 (stereo not drawn) | EGFR L858R | enzyme activity, inhibitor, radiometric | 1 µM | remaining activity | 112% |
| COc1cc2ncnc(Nc3cccc(Cl)c3)c2cc1OC | EGFR | cell-free assay | 0.5 µM | remaining signal | 0.718% |
| N[C@@H]1CCN(c2nccc(-c3cnn4ncccc34)n2)C1 | Epidermal growth factor receptor (EGFR, Homo sapiens, UniProt P00533, G719C) | binding | 1 µM | remaining binding | 83% |
| O=C(Nc1cnc(Oc2ccc(F)cc2)nc1)N1CCc2ncccc2[C@@H]1c1ccc(F)cc1 | EGFR del746-750 | cell-free assay, competition with immobilised ligand | 1 µM | remaining binding | 100% |
| CC(C)(O)[C@H]1CC[C@H](Nc2ccc3ncc(-c4cccc(C(F)(F)F)c4)n3n2)CC1 | EGFR | enzyme activity, inhibitor | 1 µM | remaining activity | 80% |
